Results published in PMC9306928 (Journal of Veterinary Pharmacology and Therapeutics, 2022).
Read-outs that look alike come from different tables or passages of the source. Marks after values point to notes of the source that are not given here. One block for each compound: values may come before it.

Columns and labels:
COX‐2 = target: T1, COX‐2 (Canis lupus familiaris, UniProt Q8SPQ9); format: cell-based, dog
T1 sequence (Q8SPQ9 18-604): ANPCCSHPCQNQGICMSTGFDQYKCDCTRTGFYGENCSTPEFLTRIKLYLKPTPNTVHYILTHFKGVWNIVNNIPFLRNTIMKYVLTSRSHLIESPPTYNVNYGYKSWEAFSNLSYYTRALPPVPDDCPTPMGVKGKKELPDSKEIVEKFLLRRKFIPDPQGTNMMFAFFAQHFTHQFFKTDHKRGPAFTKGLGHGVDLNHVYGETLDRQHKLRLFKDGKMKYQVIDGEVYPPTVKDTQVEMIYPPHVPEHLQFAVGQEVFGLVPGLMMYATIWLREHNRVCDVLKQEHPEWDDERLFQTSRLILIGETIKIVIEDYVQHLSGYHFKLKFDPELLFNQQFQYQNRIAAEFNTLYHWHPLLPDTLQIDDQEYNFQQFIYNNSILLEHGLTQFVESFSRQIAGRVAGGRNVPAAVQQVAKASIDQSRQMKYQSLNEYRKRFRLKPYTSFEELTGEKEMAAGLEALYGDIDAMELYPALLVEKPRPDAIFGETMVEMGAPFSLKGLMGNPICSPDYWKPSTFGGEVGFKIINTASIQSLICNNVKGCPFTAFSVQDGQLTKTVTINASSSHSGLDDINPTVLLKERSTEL
Method in brief: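 Citrated blood from three male and three female Beagles was held 4–6 h at ca 2–8°C. Duplicates received test compound at final 100, 30, 10, 3, 1, 0.3, 0.1 or 0 µM (one enantiomer max 30 µM; 0.4% DMSO) with LPS 1 µg/ml final, for 24 h at ca 37°C with orbital agitation. Plasma PGE2 was measured by ELISA (1:1000). Per-dog Hill fits gave IC50 and gamma; IC20/IC80 were derived.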

[1] = tested on: PGE2 formation in gastric mucosa; conditions: rat carrageenan model, dose of 40 mg/kg; ref Iñiguez et al. (2010); cited from earlier work
COX‐1 = target: T2, COX‐1 (Canis lupus familiaris, UniProt Q8HZR1); format: cell-based, dog; conditions: Hill equation fit of TXB2 formation; mean of six dogs
T2 sequence (Q8HZR1 28-603): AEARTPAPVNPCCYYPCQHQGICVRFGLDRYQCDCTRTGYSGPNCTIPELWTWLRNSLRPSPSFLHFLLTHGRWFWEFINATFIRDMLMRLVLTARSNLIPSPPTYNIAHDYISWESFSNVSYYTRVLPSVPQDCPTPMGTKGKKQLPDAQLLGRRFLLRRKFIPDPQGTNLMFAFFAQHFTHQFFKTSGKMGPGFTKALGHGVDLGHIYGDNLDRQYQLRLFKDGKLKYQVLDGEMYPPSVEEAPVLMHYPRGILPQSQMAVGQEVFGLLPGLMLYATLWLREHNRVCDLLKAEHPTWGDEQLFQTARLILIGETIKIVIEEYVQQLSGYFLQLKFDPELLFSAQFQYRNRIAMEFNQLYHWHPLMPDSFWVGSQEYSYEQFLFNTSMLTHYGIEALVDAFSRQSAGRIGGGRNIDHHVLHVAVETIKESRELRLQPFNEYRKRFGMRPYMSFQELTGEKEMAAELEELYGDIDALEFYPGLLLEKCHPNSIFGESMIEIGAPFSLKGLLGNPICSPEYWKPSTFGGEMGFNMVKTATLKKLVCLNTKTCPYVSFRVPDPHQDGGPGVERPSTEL
Method in brief: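 Whole blood from six male Beagles was drawn without anticoagulant and used at once. Duplicate incubations received test compound at final 500, 300, 100, 30, 10, 3, 1 or 0 µM (0.4% v/v DMSO) plus PBS, for 1 h at ca 37°C with gentle shaking. Serum TXB2 was measured by ELISA (1:3000, 412 nm). Per-dog 4-parameter Hill fits gave IC50 and gamma, and IC20/IC80 were calculated from these.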

COX‐1/COX‐2 [2] = test: Selectivity for COX‐2 inhibition; format: cell-based; conditions: dog whole blood, not corrected for blood cell partitioning
Method in brief: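 Selectivity was the quotient of mean IC50 values (six Beagles each) from two canine whole blood assays. One was clotting-induced TXB2 (COX-1; unanticoagulated blood, 1 h, ca 37°C). The other was LPS-induced PGE2 (COX-2; citrated blood, 1 µg/ml LPS, 24 h). Both were read by ELISA and Hill-fitted. IC50 ratios were tested by paired t test, and compounds by one-way ANOVA/Tukey.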

COX‐1/COX‐2 [3] = conditions: cited from earlier work
[4] = whole blood concentration, not corrected for blood cell partitioning
[5] = ref King et al., 2010, McCann et al., 2004

- IC50 for COX‐2 inhibition expressed as blood level (COX‐2; [4]): > 12 µg/mL
- IC80 for COX‐2 inhibition expressed as blood level (COX‐2; [4]): > 12 µg/mL
Structure (SMILES): NS(=O)(=O)c1ccc(N2N=C(C(F)(F)F)C[C@@H]2c2ccc(F)cc2F)cc1 [(R)‐(+)‐Enflicoxib]

- Gamma (sigmoidicity factor), COX‐1 (COX‐1): 1.8
- Gamma (sigmoidicity factor), COX‐2 (COX‐2; Hill equation fit of PGE2 formation, mean of six dogs): 2.7
Structure (SMILES): NS(=O)(=O)c1ccc(N2N=C(C(F)(F)F)C[C@H]2c2ccc(F)cc2F)cc1 [(S)‐(‐)‐Enflicoxib]
- inhibition of PGE2 formation in gastric mucosa [1]: 18%
- Ratio IC50 (COX‐1/COX‐2) (COX‐1/COX‐2 [2]): 3.77‡

Structure (SMILES): CC(C(=O)O)c1ccc2c(c1)[nH]c1ccc(Cl)cc12 (stereo not shown) [carprofen]
- COX‐2 selectivity ratio (COX‐1/COX‐2 [3]; ref Briedeau et al., 2001): ~6.5

Structure (SMILES): COc1ccc(-c2cc(C(F)F)nn2-c2ccc(S(N)(=O)=O)cc2)cc1F [deracoxib]
- COX‐2 selectivity ratio (COX‐1/COX‐2 [3]; [5]): 48.5

Structure (SMILES): CC1(C)OC(=O)C(OCC2CC2)=C1c1ccc(S(C)(=O)=O)cc1 [firocoxib]
- COX‐2 selectivity ratio (COX‐1/COX‐2 [3]; [5]): 384

Structure (SMILES): CCc1ccc(Nc2c(F)c(F)cc(F)c2F)c(CC(=O)O)c1 [robenacoxib]
- COX‐2 selectivity ratio (COX‐1/COX‐2 [3]; [5]): 129
